In the RNAGym collection of RNA variant scans (doi:10.1126/science.aae0568):
Variants at the floor of the assay were thinned out.

B1: tRNA (parent)
chain: GUUCCGUUGGCGUAAUGGUAACGCGUCUCCCUCCUAAGGAGAAGACUGCGGGUUCGAGUCCCGUACGGAACG

Variants of: B1
Assay: yeast fitness relative to wild type (ratio to wild type); higher = fitter; tRNA-Arg(CCU), competitive growth, 37 C, YPD
Procedure, shortened: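 Start and end populations of a pooled competition were compared by 100-nucleotide paired-end sequencing of gene amplicons. The Saccharomyces cerevisiae strains carried tRNA-Arg(CCU) gene variants at the native genomic locus, synthesised with a 3% per-site mutation rate at 69 sites, and competed in YPD at 37°C for 24 hours in six parallel replicates. Darwinian fitness relative to wild type was based on the change in genotype frequencies. Genotypes required ≥ 100 starting reads, and estimates < 0.5 were set to 0.5.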

For GUUCCGUUGGCGUAAUGGUUACGCGUCCCCCUCCUAAGGAGAAGACUGUGGGUUCGAGUCCCGUACGGAACG [A20U U28C C49U], which yeast fitness is on record?
Its yeast fitness is 0.61.

For GUUCCGUUGGCGUAAUGGUUACGCGACUCCCUCCUAAGGAGAAGACUGCGGGUUCGAGUCACGUACGGCACG [A20U U26A C61A A69C], which yeast fitness is on record?
The yeast fitness was no more than 0.5.

For GUUCCGUUGGCGUAAUGGUUACGCGUCUCCCUCCUAAGGAGAAGACUCCGGGUUCGAGUCCCGUACGGAACG [A20U G48C], which yeast fitness is on record?
The yeast fitness was 0.84.

With GUUCCGUUGGCGUAAUGGUUACGCGUCCCCCUCCUAAGGAGAAAAUUACGGGUUCGAGUGCAGUAGGGAACG [A20U U28C G44A C46U G48A C60G C62A C66G] as the variant, how does the yeast fitness read?
Its yeast fitness is 0.578.

Which yeast fitness does the source give for GUUCCGUUGGCGUAAUGGUUACGCGUCUCCCUCCCGAGGAGAAGACUGCGGGUUCGAGUCCCGUACGGAACG [A20U U35C A36G] here?
The yeast fitness was 0.592.

With GUUCCGUUGGCGUAAUGGUACCGCGUCUCCCUCCUAAGGAGUAGACUGCGGGUACGAGUCCCGUACGGAACG [A21C A42U U54A] as the variant, how does the yeast fitness read?
Its yeast fitness is no more than 0.5.

For GUUCCGUUGGCGUAAUGGUUACGCGUCUCCCUCCUAAGGAGAAGACUACGGGUUCGAGUCCGGUACGGAACG [A20U G48A C62G], which yeast fitness is on record?
The yeast fitness was 0.602.

Which yeast fitness does the source give for GUUCCGUUGGCGUAAUGGUUACGCGUCACCCUCCUAACGGGAAGACUGCGGGUUCGAGCCCCGUACGGAACG [A20U U28A G38C A40G U59C] here?
Its yeast fitness is 0.637.

Which yeast fitness does the source give for GUUCCGUUGGCGUAAUGGUUACGCGUCUCCCUCCUAAGGAGAAGACUGCAGGUUCGAGUCCCGUUCGGAACG [A20U G50A A65U] here?
The yeast fitness was no more than 0.5.

Which yeast fitness does the source give for GUUCCGUUGGCGUAAUGGUACCGCGUCUCCCUCCUAUGGAGAAGACUGCGAGUUCGAGUCCCGUACGGAACG [A21C A37U G51A] here?
Its yeast fitness is no more than 0.5.

Which yeast fitness does the source give for GUUCCGUUGGCGUAAUGGUACCGCGUCUCCCUCCUAAGGAGUAGACUGCGGGUUCGAGUCCCGUACGGAACG [A21C A42U] here?
Its yeast fitness is 0.639.

For GUUCCGUUGGCGUAAUGGUUACGCGUCUCCCUCCUAAGGAGAAGACAGCGGGUUCGAGUCCCGUACGGAACG [A20U U47A], which yeast fitness is on record?
Its yeast fitness is 0.673.

With GUUCCGUUGGCGUAAUGGUUACGCGUCUCCCUCCUAAGGAGAAAACUGCGGGUUCGAGUCCCGUACGGAACG [A20U G44A] as the variant, how does the yeast fitness read?
The yeast fitness was 0.662.

Which yeast fitness does the source give for GUUCCGUUGGCGUAAUGGUUACGCGUCUCCCUCCCAAGGAGAAGACUGCGGGUUCGAGACCCGUACGGAACG [A20U U35C U59A] here?
Its yeast fitness is no more than 0.5.

With GUUCCGUUGGCGUAAUGGUUACGCGUCUCCCUCCUAAGGAGAAGACUGCGGGUUCGAGCCCCGUACGGAACG [A20U U59C] as the variant, how does the yeast fitness read?
The yeast fitness was 0.917.

Which yeast fitness does the source give for GUUCCGUUGGCGUAAUGGUACCGCGUCUCCCUCCUAAGGAGAAGCCUGUGGGUUCGAGUCCCGCACGGAACG [A21C A45C C49U U64C] here?
The yeast fitness was no more than 0.5.

With GUUCCGUUGGCGUAAUGGUUACGCGUCUCCCCCCUAAGGAGAAGACUGCGGGUUCGAGUCCCGUACGGAACG [A20U U32C] as the variant, how does the yeast fitness read?
Its yeast fitness is 0.882.

Which yeast fitness does the source give for GUUCCGUUGGCGUAAUGGUUACGCGUCUCCCACCUAAGGAGAAGACUGCGGGUUCGAGUCCCGUACGGAACG [A20U U32A] here?
Its yeast fitness is 0.78.

With GUUCCGUUGGCGUAAUGGUUACGCGUCUCCCUCCUAAGGAGAAGACUGCAGGUUCGAGUCCCGUACGGAACG [A20U G50A] as the variant, how does the yeast fitness read?
Its yeast fitness is 0.88.

Which yeast fitness does the source give for GUUCCGUUGGCGUAAUGGUUACGCGUCUCCCUCCUAAGGAGAACACUGCGGGUUAGAGUCCCGUACGGAACG [A20U G44C C55A] here?
Its yeast fitness is no more than 0.5.

Which yeast fitness does the source give for GUUCCGUUGGCGUAAUGGUUACGCGUCACCCUCCUAAGGAGAAGACUGCGGGUUCGAGUCCCGUACGGUACG [A20U U28A A69U] here?
The yeast fitness was 0.585.

For GUUCCGUUGGCGUAAUGGUUACGCGUCUCCCUCCUAAGGAGAAGACUGCGAGGUCGAGUGCCGUACGGAACG [A20U G51A U53G C60G], which yeast fitness is on record?
Its yeast fitness is no more than 0.5.

Which yeast fitness does the source give for GUUCCGUUGGCGUAAUGGUUACGCGUCUCCCUCCUAAGGAGAAGACUACGGGUUCGAGUCCCGCACGGAACG [A20U G48A U64C] here?
Its yeast fitness is 0.589.

With GUUCCGUUGGCGUAAUGGUACCGCGUCUCCCUCCUAGGGAGAAGACUGCGGGUUCGAGUCCCGUACGGAACG [A21C A37G] as the variant, how does the yeast fitness read?
The yeast fitness was 0.638.

Which yeast fitness does the source give for GUUCCGUUGGCGUAAUGGUACCGCGUCUCCCUCCUAUGGAGAAGACUGCGGGUUCGAGUCCCGUACGGAACG [A21C A37U] here?
Its yeast fitness is 0.646.

With GUUCCGUUGGCGUAAUGGUUACGCGUCUCCCUCCUAAGGAGAAGACUCCGGGUUCGAGUCGCGUAUGGAACG [A20U G48C C61G C66U] as the variant, how does the yeast fitness read?
The yeast fitness was 0.505.

For GUUCCGUUGGCGUAAUGGUUACGCGUCUCCCUCCUAAGGAGAAGACUGCGGGUUCGAGUCCCGAACGGAACG [A20U U64A], which yeast fitness is on record?
Its yeast fitness is 0.821.

For GUUCCGUUGGCGUAAUGGUUACGCGUCUCCCUCCUAAGGAGAAGACUGCGGGUUCGAGUCCCGCACGGAACG [A20U U64C], which yeast fitness is on record?
The yeast fitness was 0.902.

For GUUCCGUUGGCGUAAUGGUUACGCGUCUCCCUCCUAAGGAGAAGACUGCGGGUUCGAGUCCCGUACUGAACG [A20U G67U], which yeast fitness is on record?
Its yeast fitness is 0.681.

For GUUCCGUUGGCGUAAUGGUACCGCGUCUCCCUCCUAAGGAGUAGACUGCGGGUUCGAAUCCCGUACGGAACG [A21C A42U G58A], which yeast fitness is on record?
Its yeast fitness is 0.549.

For GUUCCGUUGGCGUAAUGGUUACGCGCCUCCCUCCUAAGGAGAAGACCGCGGGUUCGAGUCCCGUACGGAGCG [A20U U26C U47C A70G], which yeast fitness is on record?
The yeast fitness was 0.603.

With GUUCCGUUGGCGUAAUGGUUACGCGCCUCACUCCUAAGGAGAAGACUGCGGGUUCGAGUCCCGUACGGAACG [A20U U26C C30A] as the variant, how does the yeast fitness read?
The yeast fitness was no more than 0.5.

With GUUCCGUUGGCGUAAUGGUACCGCGUCUCCCUCCUUAGGAGAAGACUGCGGGUUUGAGUCCCGUACGGAACG [A21C A36U C55U] as the variant, how does the yeast fitness read?
Its yeast fitness is 0.626.

For GUUCCGUUGGCGUAAUGGUACCGCGUCUCCCUCCUAAGGAGAAGCCUGUGGGUUCGAGUCCCGUACAGAACG [A21C A45C C49U G67A], which yeast fitness is on record?
Its yeast fitness is no more than 0.5.

Which yeast fitness does the source give for GUUCCGUUGGCGUAAUGGUACCGCGUCUCCCUCCUAAGGAGAAGCCGGUGGGUUCGAGUCCCGUACGGAACG [A21C A45C U47G C49U] here?
Its yeast fitness is no more than 0.5.

Which yeast fitness does the source give for GUUCCGUUGGCGUAAUGGUUACGCGUCUCCCUCCUAAGGAAAAGACUGCGGGUUCGAGUCCCGUACGGAACG [A20U G41A] here?
Its yeast fitness is 0.867.

Which yeast fitness does the source give for GUUCCGUUGGCGUAAUGGUUACGCGUCUCCCACCUAAGGAGAAGAGUGCGGGUUCGAGUCCCGUACGGAACG [A20U U32A C46G] here?
Its yeast fitness is 0.586.

Which yeast fitness does the source give for GUUCCGUUGGCGUAAUGGUACCGCGUCUCCCUCCUAGGGAGAAGACUGCGGGUUCGAGGCCCGUACGGAACG [A21C A37G U59G] here?
Its yeast fitness is no more than 0.5.
